Only some compounds are listed: those with a hit (about 3.7% of all), similar ones and a draw of the others.
Kir21 block = inhibitors of mouse Kir2.1 inward-rectifier potassium channel | HEK293-Kir2.1, FluxOR thallium flux fluorescence; stronger effect = lower value | B-score at 10 µM | actives 0.85% (n = 310,000) | AID 1672;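 active = fluorescence ratio B-score at or below minus 3 SD of library scores, with starting-brightness B-score within 2 SD, cut at about -4.2 in these data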;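 note: channel flux triggered by added potassium and thallium sulfate stimulus; B-score of peak minus minimum fluorescence over baseline after thallium stimulus; more negative B-score means stronger Kir2.1 block with less thallium influx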
KCNK3 inh = human KCNK3 channel inhibition, primary screen; O14649; CHO-KCNK3 thallium flux, FluxOR fluorescence; stronger effect = lower value; B-score at 10 µM; actives 0.84% (n = 340,000); AID 602410;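 active = B-score under library mean minus 4 SD, starting fluorescence ratio at most library mean plus 5 SD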;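 note: more negative B-score means stronger inhibition of thallium flux through KCNK3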
Target sequence (O14649 whole entry, looked up): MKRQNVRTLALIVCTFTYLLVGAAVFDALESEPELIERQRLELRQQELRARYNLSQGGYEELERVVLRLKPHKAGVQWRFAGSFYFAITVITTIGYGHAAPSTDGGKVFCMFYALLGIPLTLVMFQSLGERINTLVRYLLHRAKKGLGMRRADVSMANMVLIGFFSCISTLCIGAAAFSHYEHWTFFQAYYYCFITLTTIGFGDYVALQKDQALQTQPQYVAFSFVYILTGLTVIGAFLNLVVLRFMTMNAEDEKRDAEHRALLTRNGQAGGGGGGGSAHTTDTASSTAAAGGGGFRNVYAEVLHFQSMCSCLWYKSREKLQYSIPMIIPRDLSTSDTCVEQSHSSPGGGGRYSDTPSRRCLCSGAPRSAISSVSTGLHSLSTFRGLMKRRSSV
KCNQ1 block = blocks the human KCNQ1 potassium channel. B-score at 10 µM. actives 1.3% (n = 310,000). CHO-K1 KCNQ1, FluxOR thallium flux fluorescence; stronger effect = higher value. P51787;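 active = compounds whose thallium flux B-score, printed positive for inhibition, exceeds three library SD while starting fluorescence stays within three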;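 note: channel opened by potassium depolarization with thallium stimulus after 20 min compound exposure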
KCNQ1 act = human KCNQ1 channel potentiation or activation; P51787; CHO-K1 KCNQ1, thallium flux FluxOR fluorescence; stronger effect = higher value; B-score at 10 µM; actives 0.35% (n = 310,000); AID 2648;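 active = fluorescence ratio B-score, a plate-corrected score, at least three library SD, with initial intensity B-score within 5 SD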
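assay system = CHO-K1 cells stably expressing KCNQ1 | medium = assay buffer, equal DMSO in all wells | timing = 37 °C overnight plating, 90-min dark dye load, 20-min compound pretreatment | measured by = kinetic FluxOR thallium fluorescence, 10-s 1-Hz baseline, 110-s post-stimulus read | measure = fluorescence change relative to baseline, converted to B score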
hERG rescue = shields human hERG channel from block by proarrhythmic agents; CHO-hERG, FluxOR thallium flux, dofetilide IC70 present; AID 1511; actives 0.51% (n = 310,000); Q12809; activation (rescue from dofetilide block), less the hit threshold, % at 10 µM;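 active = activation above the mean of controls blocked by dofetilide plus 5 SD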;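 note: thallium influx through hERG after potassium depolarization seen as dye fluorescence rise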
KCNK9 block = human KCNK9 channel inhibition | B-score at 10 µM | actives 1.2% (n = 310,000) | AID 488922 | Q9NPC2 | HEK293 KCNK9, FluxOR thallium flux fluorescence; stronger effect = lower value;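 active = ratio B-score over 3 SD below the library mean, with starting fluorescence within 5 SD of its mean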;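 note: negative B-score means less thallium flux so channel inhibition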
Target sequence (Q9NPC2 whole entry, looked up): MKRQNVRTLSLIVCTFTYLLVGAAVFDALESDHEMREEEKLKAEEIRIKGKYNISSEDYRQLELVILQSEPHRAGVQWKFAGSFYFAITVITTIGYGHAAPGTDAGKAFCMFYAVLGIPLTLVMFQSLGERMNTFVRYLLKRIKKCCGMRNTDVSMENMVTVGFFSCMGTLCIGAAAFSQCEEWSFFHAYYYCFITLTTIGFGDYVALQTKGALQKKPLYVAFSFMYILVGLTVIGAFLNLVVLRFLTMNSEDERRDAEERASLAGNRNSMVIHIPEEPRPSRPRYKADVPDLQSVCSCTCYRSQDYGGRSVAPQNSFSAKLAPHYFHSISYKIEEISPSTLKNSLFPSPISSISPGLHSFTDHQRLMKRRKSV
KCNK3 confirm = confirmation of human KCNK3 two-pore domain potassium channel inhibitors; shares compounds with KCNK3 inh; CHO-KCNK3 thallium flux, FluxOR fluorescence; 0% buffer, 100% carvedilol maximal block; ratio percent of control, % at 10 µM; actives 99% (n = 2,400); AID 651638;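 active = ratio percent of control, averaged over triplicates, above buffer control mean plus 5 SD, cut at about 64% in these data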;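 note: ratio is the fluorescence rise from min to max over baseline after thallium stimulus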
KCNK3 uninduced = counter-screen for KCNK3 inhibitors: effect in non-induced cells. shares compounds with KCNK3 inh. non-induced KCNK3 parental cells, FluxOR thallium flux; stronger effect = lower value. thallium flux ratio (lower = more inhibition) at 10 µM. actives 40% (n = 2,400). AID 651747;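 active = thallium flux ratio, averaged over three wells, more than 5 SD below the buffer control mean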;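 note: host cells are CHO cells without KCNK3 induction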
Each line names hits and unclear results; the compound was inactive in the other large screens (follow-up assays come after a bar, where shown).

Nc1c(S(=O)(=O)c2cccs2)c2nc3ccccc3nc2n1Cc1cccs1	none
CC(C)c1ccccc1-n1c(SCC(=O)c2ccc3c(c2)NC(=O)CO3)nc2ccccc2c1=O	KCNK3 inh -11, KCNQ1 block 6, KCNK9 block -7.4 | KCNK3 confirm 115 | KCNK3 uninduced 0.15
Oc1ccccc1-c1nc(N2CCN(Cc3ccccc3)CC2)c2ccccc2n1	KCNK3 inh -12, KCNK9 block -7.1 | KCNK3 confirm 100 | KCNK3 uninduced inactive
COc1ccccc1N(C(=O)c1ccco1)C(C(=O)NC1CCCCC1)c1cc(OC)c(OC)c(OC)c1 (stereo not drawn)	none
CC(C)C[C@H]1CNC(=O)C(=O)N1CC1CCN(CCc2ccc(-c3ccccc3)cc2)CC1	none (no result: Kir21 block, KCNQ1 block, KCNQ1 act, hERG rescue, KCNK9 block)
CCC(C)(C)n1nnnc1C(c1ccc2ncccc2c1)N1CCN(c2ccc(O)cc2)CC1 (stereo not drawn)	none
O=c1c2ccccc2nc(/C=C/c2cc(Br)ccc2O)n1CCCO	none
O=[N+]([O-])c1ccccc1CN1CCN(S(=O)(=O)Cc2ccccc2)CC1	none
Cc1ccc2nc(-c3ccc(NC(=O)c4ccco4)cc3)[nH]c2c1	none
Cc1oc(-c2cccc(Cl)c2)nc1CN1CCCC(C(=O)NC(C)c2ccc3c(c2)OCCO3)C1 (stereo not drawn)	KCNK3 inh -11 | KCNK3 confirm 127 | KCNK3 uninduced 0.12
COc1cccc(NC(=O)CN2C(=O)COc3ccc(Cl)cc32)c1	KCNK3 inh -9.82 | KCNK3 confirm 100.7 | KCNK3 uninduced inactive
Cc1ccc(NC(=O)C(Nc2ccccc2)c2ccccc2)cc1 (stereo not drawn)	none
CCn1c2ccccc2c2cc(NC(=O)c3cc(C)on3)ccc21	KCNK3 inh -10 | KCNK3 confirm 123 | KCNK3 uninduced 0.16
N#Cc1c(N2CCCCC2)nc(N)c2c(N)nc3c(c12)CC(c1ccccc1)O3 (stereo not drawn)	KCNK3 inh -9.5 | KCNK3 confirm 119 | KCNK3 uninduced 0.15
O=C(NCCn1cc(SCc2ccccc2)c2ccccc21)c1ccccc1F	KCNK3 inh -15.5, KCNQ1 block 8 | KCNK3 confirm 124.3 | KCNK3 uninduced 0.146
CC/C(=C\c1oc2cc3ccccc3cc2[n+]1CC)Nc1ccccc1	KCNK3 inh -10.3, KCNQ1 block 9 | KCNK3 confirm 127.3 | KCNK3 uninduced 0.136
COc1ccc(OC)c(CNS(=O)(=O)c2cn(C)cn2)c1	none
CCC(C(=O)NCCc1c[nH]c2ccc(C)cc12)c1ccccc1 (stereo not drawn)	Kir21 block -4.51, KCNK3 inh -8.81, KCNK9 block -7.75 | KCNK3 confirm 110.0 | KCNK3 uninduced inactive
COc1ccc(OC)c(-c2csc(NC(=O)Cc3ccc(F)cc3)n2)c1	KCNK3 inh -11 | KCNK3 confirm 114 | KCNK3 uninduced inactive
Cc1ccc(S(=O)(=O)NCC(c2ccco2)N2CCc3ccccc3C2)cc1 (stereo not drawn)	none
CC(=O)N(c1ccccc1C)C1CCCC1	none
CCOc1ccc(-c2cccc(NC(=O)c3ccc(Br)o3)c2)nn1	KCNK3 inh -11.7 | KCNK3 confirm 98.0 | KCNK3 uninduced inactive
CCN(CC)S(=O)(=O)c1ccc(-c2cc(C(=O)OC)sc2C(F)(F)F)cc1	KCNK3 inh -9.7 | KCNK3 confirm 109 | KCNK3 uninduced inactive
O=C(Nc1ccccc1N1CCOCC1)C1(c2ccc(Cl)cc2)CCC1	KCNK3 inh -11 | KCNK3 confirm 100 | KCNK3 uninduced inactive
O=C(c1ccco1)N1CCN(C(=O)N2c3ccccc3Sc3ccccc32)CC1	none
COc1ccccc1C(=O)Nc1cccc(SC)c1	none
CC1CCN(C(=O)Nc2cccc(NC(=O)N3CCC(C)CC3)c2)CC1	KCNK3 inh -9 | KCNK3 confirm 112 | KCNK3 uninduced inactive
CC(C)CCNC(=O)C(c1ccc(O)cc1)N(Cc1ccco1)C(=O)CCC(=O)Nc1nccs1 (stereo not drawn)	none
CC(=O)Oc1ccc(C(=O)Nc2cccc(-c3nnc(-c4ccco4)o3)c2)cc1	KCNK3 inh -9.33 | KCNK3 confirm 85.3 | KCNK3 uninduced inactive
CN(CC(=O)Nc1cccc(F)c1)C(=O)C1(c2ccccc2)CC1	none (no result: Kir21 block, KCNQ1 block, KCNQ1 act, hERG rescue, KCNK9 block)
O=C(CN(C(=O)c1ccc(Cl)cc1)C1CCCCC1)Nc1ccc(Cl)c([N+](=O)[O-])c1	none
CCC1Cc2c(nc(N)c3c(N)nc(N4CCCCC4)c(C#N)c23)O1 (stereo not drawn)	KCNK3 inh -9.6 | KCNK3 confirm 97 | KCNK3 uninduced inactive
C=CCOc1ccc(C(=O)n2cc(C(=O)OC)c3ccccc32)cc1	KCNK3 inh -9.3 | KCNK3 confirm 114 | KCNK3 uninduced inactive
O=C1CCC(C(=O)OC(C(=O)c2c[nH]c3ccccc23)c2ccccc2)=NN1 (stereo not drawn)	KCNK9 block -8.7 | KCNK3 confirm 111 | KCNK3 uninduced inactive
Cc1ccc(C2N(c3ccc(Cl)cc3)C(=O)N3CCCN23)cc1 (stereo not drawn)	KCNK3 inh -9.61 | KCNK3 confirm 90.0 | KCNK3 uninduced inactive
Cc1ccccc1OCC(O)Cn1c2ccccc2c2ccccc21 (stereo not drawn)	KCNK3 inh -9.69, KCNK9 block -6.68 | KCNK3 confirm 131.3 | KCNK3 uninduced 0.13
O=C1CN(C(=O)COC(=O)[C@@H]2CCCN2S(=O)(=O)c2ccc(Cl)cc2)c2ccccc2N1	none (no result: Kir21 block, KCNQ1 block, KCNQ1 act, hERG rescue, KCNK9 block)
COC(=O)[C@H](Cc1ccccc1)NC(=O)O[C@H]1C(=O)c2ccc(OC)cc2O[C@@H]1c1ccc2c(c1)OCO2	none (no result: KCNK3 inh)
CCCCCN1C=CC=C/C1=C\C=C(C#N)C#N	none
CC(=O)c1cccc(NS(=O)(=O)c2ccc(-c3cnc(C4CC4)o3)cc2)c1	none
O=C1NC(=O)/C(=C/c2ccc(N3CCOCC3)o2)N1	none
O=C(COc1ccc(Cl)cc1)Nc1nc(-c2cccs2)cs1	KCNK3 inh -9.26 | KCNK3 confirm 127.3 | KCNK3 uninduced 0.155
O=S(=O)(NCC(c1ccco1)N1CCc2ccccc2C1)c1ccc(Br)cc1 (stereo not drawn)	KCNK3 inh -8.7 | KCNK3 confirm 114 | KCNK3 uninduced inactive
c1ccc2c(-c3c[nH]c4ccccc34)c3ccccc3nc2c1	KCNK3 inh -10 | KCNK3 confirm 123 | KCNK3 uninduced inactive
Cc1ccc(S(=O)(=O)N2CCCCC2C)cc1[N+](=O)[O-] (stereo not drawn)	none

Bioassay records deposited in PubChem BioAssay by Johns Hopkins Ion Channel Center.
